SENP1 inh = inhibitors of human SENP1 SUMO protease catalytic domain. recombinant SENP1 catalytic domain, CyPet-SUMO1-YPet FRET cleavage. inhibition, % at 10 µM. hit rate 0.21% among 360,000. AID 624204;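 active = inhibition at least 30% at 10 µM, raw YFP signal under a set limit, fluorescence ratio 0.5 to 1.5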
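Material – human SENP1 catalytic domain · Input – SENP1 enzyme, 20 pM final · Compound dosing – single concentration of 10 µM compound, 0.5% DMSO final · Timing – enzyme reaction for 50 min at room temperature, dark · Measured by – FRET fluorescence in CFP and YFP emission channels · Control set – no-enzyme wells low, DMSO-plus-enzyme wells high control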
B2AR ag = agonists of human beta-2 adrenergic receptor inducing internalization | Am2.2-beta2AR cells, FAP receptor internalization, flow cytometry | response, % (test concentration not listed) | hit rate 0.43% among 340,000 | AID 504454;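 active = response above a set limit, near 3 SD of response in nonfluorescent compounds, cut at about 42% in these data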
ABHD5-PLIN5 inh = blocks binding of human ABHD5 to perilipin-5; Q00G26+Q8WTS1; Split G. princeps luciferase complementation, luminescence, 4 h; inhibition, % at 4 µM; hit rate 0.78% among 360,000; AID 602281;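 active = inhibition above the mean inhibition across every tested compound plus 3 SD, cut at about 22% in these data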
NadD block = inhibitors of Staphylococcus aureus NadD | inhibition, % at 20 µM | hit rate 0.78% among 360,000 | purified NadD enzyme, colorimetric absorbance read-out; in the data active = inhibition above about 26%
GRK2 inh = human GRK2 inhibition via aptamer displacement. bead flow cytometry, FAM-aptamer displacement from GRK2. inhibition of aptamer binding, % at 10 µM. hit rate 0.59% among 330,000. AID 488847;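 active = inhibition of aptamer binding above 40%, roughly 3 SD of noise, on plates passing a quality check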;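 note: median bead fluorescence of bound FAM aptamer so fluorescent compounds give negative values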
Target sequence (P25098 whole entry, looked up): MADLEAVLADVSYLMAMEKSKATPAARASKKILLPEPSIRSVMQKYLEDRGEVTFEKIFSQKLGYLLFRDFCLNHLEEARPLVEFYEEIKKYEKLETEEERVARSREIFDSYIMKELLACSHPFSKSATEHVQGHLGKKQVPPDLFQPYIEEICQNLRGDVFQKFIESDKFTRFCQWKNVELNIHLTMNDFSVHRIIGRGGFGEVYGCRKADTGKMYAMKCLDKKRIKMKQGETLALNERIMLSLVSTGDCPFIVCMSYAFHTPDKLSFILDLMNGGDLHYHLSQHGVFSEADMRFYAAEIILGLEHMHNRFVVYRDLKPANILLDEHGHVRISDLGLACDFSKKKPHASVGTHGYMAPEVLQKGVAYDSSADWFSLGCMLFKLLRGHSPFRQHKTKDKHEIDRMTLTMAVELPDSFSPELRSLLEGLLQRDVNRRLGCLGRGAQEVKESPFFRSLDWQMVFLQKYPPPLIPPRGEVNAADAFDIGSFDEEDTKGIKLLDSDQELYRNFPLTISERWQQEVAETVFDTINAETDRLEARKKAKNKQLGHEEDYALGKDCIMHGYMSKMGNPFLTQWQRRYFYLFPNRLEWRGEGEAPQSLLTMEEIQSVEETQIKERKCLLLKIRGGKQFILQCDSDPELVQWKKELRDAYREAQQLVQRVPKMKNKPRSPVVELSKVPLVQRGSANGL
Each line names hits and unclear results; the compound was inactive in the other large screens. Sampled rows, rich in hits. Any-hit rate of the full collection: about 2.5%.

COc1ccc(CN2C(=O)[C@@H]3C(c4ccccc4Cl)=NO[C@@H]3C2=O)cc1	none
O=CC1=C(N2CCOCC2)/C(=C\c2ccccc2)CC1	ABHD5-PLIN5 inh 22
Cc1ccc(OCCCC(=O)N(C)CC(=O)Nc2ccccc2Cl)cc1	none
COc1ccc(C(=O)NCCCOc2cccnc2)cc1OC1CCN(C(C)=O)CC1	none
COc1ccc2[nH]c(=O)c(CN(C3CCCCC3)C(c3nnnn3Cc3ccco3)C(C)C)cc2c1 (centres undefined)	ABHD5-PLIN5 inh 46, NadD block 59
CCc1cc(=O)oc2cc(OCC(=O)N3CCC[C@H]3C(=O)O)ccc12	none
NS(=O)(=O)c1ccc(-c2ccc(/C=C3\SC(=S)N(C4CCS(=O)(=O)C4)C3=O)o2)cc1 (centres undefined)	NadD block 35
Cc1ccc(C(C(=O)NC2CCCC2)N(C(=O)CNC(=O)c2ccco2)c2ccccc2)o1 (centres undefined)	none
Cc1nc2cc(NCc3nc4ccccc4n3Cc3ccccc3)ccc2n1C	ABHD5-PLIN5 inh 22.3
O=S(=O)(O)c1ccc(O)c2cc(Nc3ccccc3)ccc12	NadD block 68 (no result: GRK2 inh)
Cc1ccc(-n2c(C)cc(-c3csc(N)n3)c2C)cc1	NadD block 30
C=C1CCN([C@H](C(=O)OCc2cccc(C)c2)C(C)C)S(=O)(=O)c2ccccc21	none
Cc1c2c(=O)n(-c3nc4ccccc4s3)nc-2cc(O)n1Cc1ccccc1	NadD block 42 (no result: GRK2 inh)
CCOC(=O)c1[nH]c2ccc(C)cc2c1NC(=O)CN1CCCCC1	none
CC1CCCC(C)N1S(=O)(=O)c1ccc(Cl)cc1 (centres undefined)	none
COc1cc(/C=N/NC(=O)c2ccc(CSc3nc4ccccc4[nH]3)cc2)ccc1O	none
COc1ccccc1CN(C)C(=O)c1ccc(S(=O)(=O)NCc2ccco2)cc1	GRK2 inh 44
O=C(O)c1ccc(N2C(=O)/C(=C/C=C/c3ccccc3)SC2=S)cc1	none
COc1ccccc1CN1CC(C(=O)NCc2cc(C(C)C)no2)CCC1=O (centres undefined)	none
CCC(C)[C@H](NC(=O)[C@@H]1Cc2c([nH]c3ccccc23)C2c3ccccc3C(=O)N21)C(=O)NCC1CCCO1 (some centres undefined)	none
C/C(=N/Nc1ccc(C(=O)c2c(C)cc3ccccn23)cc1[N+](=O)[O-])c1ccc(O)cc1	NadD block 32 (no result: GRK2 inh)
CS(=O)(=O)c1ccc(S(=O)CC(=O)OCc2ccccc2)c([N+](=O)[O-])c1 (centres undefined)	B2AR ag 43.7, ABHD5-PLIN5 inh 40.3 (no result: GRK2 inh)
O=C(O)CCCNc1cc(N2CCN(C(=O)c3ccco3)CC2)c2noc3c2c1C(=O)c1ccccc1-3	SENP1 inh 83
CCOC(=O)C1(Cc2ccc(OC)cc2)CCN(C(=O)c2cncs2)CC1	none
CCCn1c(=O)n(C)c(=O)c2c(SCC(=O)NCC(c3ccccc3)N(C)C)nc(CC(C)C)nc21 (centres undefined)	none
Cc1cccc(NC2=Nc3ccccc3N3C2=Nc2c(c(C)nn2-c2ccccc2)C3c2ccc(O)c(O)c2)c1 (centres undefined)	NadD block 62
Cc1ccc(S(=O)(=O)Nc2c(C)n(C)n(-c3ccccc3)c2=O)cc1C(=O)NCc1ccco1	none (no result: GRK2 inh)
CCOC(=O)N1CCN(C(=O)COC(=O)c2ccccc2NCCO)CC1	none
Nc1c(C(=O)Nc2ccc(S(=O)(=O)N3CCCC3)cc2)sc2nc3ccc(OC(F)(F)F)cc3cc12	none
CN1CCN(C2=Cc3ccccc3Sc3cc(F)c(F)cc32)CC1	none
Clc1ccc2c(N/N=C/c3ccc(Br)cc3)ccnc2c1	B2AR ag 61
COc1ccc(C2(CNC(=O)/C=C\c3ccco3)CCCC2)cc1OC	ABHD5-PLIN5 inh 22, GRK2 inh 48
COc1ccc(CCNC(=O)c2ccc3nc(-c4ccco4)c(-c4ccco4)nc3c2)cc1OC	ABHD5-PLIN5 inh 34, NadD block 47
COC(=O)C1=C(C)NC(=S)NC1c1ccc(-c2cccc(Cl)c2)o1 (centres undefined)	B2AR ag 51
C/C(=N\Nc1ccc(C(=O)c2c(C)cc3ccccn23)cc1[N+](=O)[O-])c1ccc(O)cc1	NadD block 36
COc1ccc2cc(CN(CCc3ccccc3)Cc3nnnn3Cc3ccco3)c(=O)[nH]c2c1	ABHD5-PLIN5 inh 22
C#CCOCCOCCOCCNc1nc(N2CCN(C(=O)CCCCCCCCCCNC(=O)Cn3cc(CCCCCN)nn3)CC2)nc(N2CCN(C(=O)CCCCCCCCCCNC(=O)[C@@H]([C@H](C)O)n3cc(C)nn3)CC2)n1	B2AR ag 55.0, ABHD5-PLIN5 inh 34.1
C=CCC1NS(=O)(=O)OCC1C(C)C (centres undefined)	none
CC(C)C(=O)N(c1ccc2oc(=O)sc2c1)S(=O)(=O)c1cccs1	ABHD5-PLIN5 inh 30
C=CCN1C(=O)/C(=C/C(=O)OC)S/C1=N\NC(=O)c1ccccc1	ABHD5-PLIN5 inh 23

Assay outcomes: PubChem, several laboratories
